Consider one substance from publication PMC10281356 (Drug Delivery, 2023).

The test system of data set [1] is EGFP and luciferase mRNA. In words: Gel retardation assay, vector-mRNA binding. The conditions noted are these: agarose gel electrophoresis. In outline:
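Test compounds (peptide vectors, with or without PEG) mixed with EGFP or luciferase mRNA at 0.5:1 to 15:1 (w/w) to form self-assemblies. Run on agarose gel in 1× TAE at 140 V for 40 min. Stained with GelRed and imaged under UV. Unbound mRNA served as control. Complete binding was taken as loss of the free mRNA band.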

The subject of data set [2] is A549 cells. In words: MTT cytotoxicity assay on A549 cells. It counts as cell-based, human. Conditions: peptide alone at 50 and 25 μg/mL, 24 h, n = 3. In outline:
(§1)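 Peptide vectors, PEGylated or not, were added alone at a series of concentrations to A549 or HepG2 cells, followed by MTT read-out. Viability (%) was calculated from absorbance of treated cells relative to untreated cells. Data given as mean ± SEM (n = 3) and compared by one-way ANOVA with Tukey's post-hoc test.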

Data set [3] relates to HepG2 cells. In words: MTT cytotoxicity assay on HepG2 cells. It counts as cell-based, human. Conditions: peptide alone at 50 and 25 μg/mL, 24 h, n = 3. A digest of the protocol: as §1
For orientation: Formazan colour is commonly taken as a measure of viable cells.

As to “(PEG24)-KKALLAHALHLLA LLALHLAHALKKA-NH2 [PEG24LA, PEG24-LAH4-L1]”, the “mRNA affinity compared with non-PEGylated LA peptide” value in data set [1] is given as “comparable”. For the same substance, the “cytotoxicity of peptide compared with non-PEGylated LA peptide” value in data set [2] and in data set [3] was “significantly lower” in each case.
